Assay outcomes (PubChem)
This is a sample that favours compounds with a hit; in the whole collection about 4.5% have one here.
OX1R antag-1 – OX1R (HCRTR1) antagonists, primary screen, fluorescence, CHO/OX1R cells, Fluo-8 calcium, orexin A | Orexin/Hypocretin receptor type 1 (Homo sapiens), O43613 | Fluo-8 calcium fluorescence | inhibition, % at 5 µM | 0.43% of 330,000 active;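 active = inhibition above its plate's threshold, mean inhibition of all tested compounds on the plate plus 3 SD, cut at about 37% in these data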
Target sequence (O43613 whole entry, looked up): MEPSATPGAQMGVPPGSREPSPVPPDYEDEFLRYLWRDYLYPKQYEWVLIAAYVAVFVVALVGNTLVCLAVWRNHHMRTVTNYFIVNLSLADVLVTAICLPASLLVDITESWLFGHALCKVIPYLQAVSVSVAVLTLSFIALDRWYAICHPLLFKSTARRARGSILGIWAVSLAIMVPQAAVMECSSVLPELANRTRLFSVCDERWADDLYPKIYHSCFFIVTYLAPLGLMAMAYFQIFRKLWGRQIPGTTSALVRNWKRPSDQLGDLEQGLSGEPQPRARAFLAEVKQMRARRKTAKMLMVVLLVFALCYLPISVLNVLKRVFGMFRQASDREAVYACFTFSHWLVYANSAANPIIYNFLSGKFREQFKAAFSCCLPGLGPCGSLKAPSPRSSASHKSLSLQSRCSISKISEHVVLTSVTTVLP
OX1R antag-2 – antagonists of human orexin 1 receptor (OX1R); Orexin/Hypocretin receptor type 1 (Homo sapiens), O43613; OX1R-expressing cells, FRET antagonist read-out; inhibition, % at 6.6 µM; 1.8% of 330,000 active; in the data active = inhibition mostly above about 38%, no sharp cut-off; inactive = mostly below about 40%
TAAR1 ag – human TAAR1 agonists, primary screen, Fluo-8 calcium fluorescence, CHO RD-HGA16 cells; 0.99% of 360,000 active; AID 624467, 2012; vehicle wells 0%, saturating PEA agonist 100%; activation, % at 3 µM;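 active = activation above the mean activation of all test compounds in the run plus 3 SD, cut at about 38% in these data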
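System: CHO-derived RD-HGA16 cells with stable Gα16 and human TAAR1 / Times: 17-24 h plating, Fluo-8 75 min 37 °C, 30 min RT / Technique: calcium-sensitive Fluo-8 signal, excitation 470-495, emission 515-575 nm / Measure: % activation relative to PEA EC100 response / Benchmarks: DMSO and PEA EC100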
GPR7 antag – GPR7 receptor antagonists, primary screen, cell-based, fluorescence, single concentration; Neuropeptides B/W receptor type 1 (Homo sapiens), P48145; GPR7-expressing cells, fluorescence antagonist assay; inhibition, % at 4.4 µM; 1.1% of 290,000 active; in the data active = inhibition above about 16%, passing the limit was not always enough;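 also: cells stimulated with the agonist NPW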
Target sequence (P48145 whole entry, looked up): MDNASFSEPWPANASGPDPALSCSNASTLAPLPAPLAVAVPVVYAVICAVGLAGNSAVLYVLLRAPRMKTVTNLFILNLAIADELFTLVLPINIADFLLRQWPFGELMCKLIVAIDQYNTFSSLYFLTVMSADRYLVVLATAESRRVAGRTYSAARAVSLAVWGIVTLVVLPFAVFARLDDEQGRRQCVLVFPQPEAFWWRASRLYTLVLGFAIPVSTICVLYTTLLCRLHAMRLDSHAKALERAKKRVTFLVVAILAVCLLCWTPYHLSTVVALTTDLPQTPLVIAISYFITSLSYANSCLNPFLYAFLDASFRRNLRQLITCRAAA
TAAR1 antag – human TAAR1 antagonists, primary screen, Fluo-8 calcium fluorescence, CHO RD-HGA16 cells | antagonist | inhibition, % at 3 µM | 1.5% of 360,000 active | Trace amine-associated receptor 1 (Homo sapiens), Q96RJ0;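 active = inhibition above a per-plate cutoff, the mean inhibition of test compounds on that plate plus 3 SD, cut at about 49% in these data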
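Assay system: RD-HGA16 CHO cells with stable hTAAR1 and Gα16 / Reagent: EC80 β-phenethylamine stimulus / Doses: 3 µM, single point / Timing: dye loading 75 min at 37 °C, then 30 min room temperature / Measured by: Fluo-8 intracellular calcium dye fluorescence, real-time kinetic reads / Controls: vehicle wells and EC80 agonist wells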
CHO parental Ca – ATP-evoked calcium signal inhibitors, parental CHO, primary screen, counter-screen for OX1R antagonist project, cell-based, fluorescence, Fluo-8 calcium dye | parental CHO-K1, ATP-induced calcium, Fluo-8 fluorescence | 0.63% of 330,000 active | AID 463079, 2010 | inhibition, % at 5.6 µM;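 active = inhibition above that plate's mean sample inhibition plus 3 SD, cut at about 26% in these data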
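material = parental CHO cells | also added = ATP as calcium-mobilizing challenge | dosing = single point at 5.6 µM | detection = intracellular calcium via Fluo-8 no-wash fluorescent dye | read-out = % inhibition | benchmarks = low control ATP plus DMSO, high control DMSO only | repeats = one well per compound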
Each line names hits and unclear results; the compound was inactive in the other large screens.

COc1ccc2oc(=O)c(C(=O)NCC3CCCO3)cc2c1 (stereo not drawn)	OX1R antag-2 61
COC(=O)C1=C(C)N(Cc2ccccc2)C(=NCc2ccc(OC)cc2)N[C@H]1c1ccccc1	none (no result: GPR7 antag)
O=C(Nc1nnc(C2=COCCO2)o1)c1ccc([N+](=O)[O-])cc1	OX1R antag-2 52
O=S(=O)(Nc1ccccc1N1CCOCC1)c1ccc(Cl)cc1	none (no result: TAAR1 ag, GPR7 antag, TAAR1 antag)
Cc1cccn2c(=O)c3cc(C(=O)NC4CCCC4)sc3nc12	OX1R antag-2 55.0
C=CCc1cccc(CNc2cnc3ccccc3c2)c1O	CHO parental Ca 72.3
CC(C)C[C@@H]1COc2cccc(N3CCN(Cc4ccccc4F)CC3)c2S(=O)(=O)N1	none (no result: OX1R antag-1, OX1R antag-2, GPR7 antag, CHO parental Ca)
Cc1noc(C)c1S(=O)(=O)Nc1ccc(C(=O)N2CCN(c3cccc(Cl)c3)CC2)cc1	OX1R antag-1 56.5, CHO parental Ca 33.2
O=C(NCC1COc2ccccc2O1)c1ccc(Cl)c(S(=O)(=O)N2CCCC2)c1 (stereo not drawn)	OX1R antag-2 34.5 (no result: GPR7 antag)
Cc1ccc(S(=O)(=O)c2c(C)cc(C)[nH]c2=O)c(C)c1	none
Cc1cccc(N2C(=O)c3cccc(Oc4ccc(Cl)cc4)c3C2=O)c1	TAAR1 ag 38
Cc1ccccc1CC(=O)Nc1sc(C(C)C)cc1C(=O)N1CCOCC1	none
O=C(Nc1cccc(C(F)(F)F)c1)c1scc2c1OCCO2	CHO parental Ca 43
Cc1ccc(NS(=O)(=O)c2ccc(C(=O)NCC3CCCO3)cc2)cc1 (stereo not drawn)	TAAR1 ag 40
CCN(CC(=O)Nc1c(F)cccc1F)C(=O)CCc1nc2sc3c(c2c(=O)[nH]1)CCCC3	OX1R antag-2 67 (no result: GPR7 antag)
CCNC(=O)C1CCCN(C(=O)c2ccc(OC(F)F)cc2)CC1 (stereo not drawn)	none (no result: OX1R antag-1, OX1R antag-2, GPR7 antag, CHO parental Ca)
O=C(Cn1cnc([N+](=O)[O-])n1)NCCO	none
CC(C)N(Cc1ccccc1)C(=O)C1CCCN(c2ncnc3c2nc2n3CCCCC2)C1 (stereo not drawn)	none
c1ccc(CN2CC[C@@H](Nc3nccn4ccnc34)C2)cc1	none (no result: OX1R antag-1, OX1R antag-2, GPR7 antag, CHO parental Ca)
NC(=O)c1ccc(N2CCN(S(=O)(=O)c3cccs3)CC2)c([N+](=O)[O-])c1	OX1R antag-1 56, CHO parental Ca 46 (no result: GPR7 antag)
O=C(CCl)Nc1c(C(=O)Nc2ccc3c(c2)OCCO3)oc2ccccc12	OX1R antag-2 68
COc1ccc(-c2cccc3c4c([nH]c23)[C@@H]2C[C@H]3[C@@H](C(=O)N2CC4)[C@H](C)ON3C)cc1	none (no result: OX1R antag-1, OX1R antag-2, GPR7 antag, CHO parental Ca)
O=C(Nc1cccnc1)C1CCCN(S(=O)(=O)c2cccc3nsnc23)C1 (stereo not drawn)	OX1R antag-2 58
COc1ccc(CCNC(=O)COc2ncnc3cc([N+](=O)[O-])ccc23)cc1	OX1R antag-2 53
Cc1noc(C)c1COC(=O)c1cccc(S(=O)(=O)N2CCCCCC2)c1	CHO parental Ca 49.3
COc1ccc(NC(=O)c2cc(-c3ccccc3)on2)cc1OC	none
CC(=O)c1sc(N/N=C\c2ccc(N(C)C)cc2)nc1C	OX1R antag-2 58
CC(=O)c1ccc(N2CCN(C(=O)Cc3n[nH]c(=O)c4ccccc34)CC2)cc1	none
C[C@@H]1CN([C@H](C)CO)C(=O)c2cc(NC(=O)Nc3ccccc3)ccc2O[C@@H](C)CCCCO[C@H]1CN(C)S(C)(=O)=O	none (no result: OX1R antag-1, OX1R antag-2, GPR7 antag, CHO parental Ca)
CC1CCN(S(=O)(=O)c2ccc([N+](=O)[O-])cc2)CC1	none
COc1ccc2nc3cccc(OC)c3nc2c1	OX1R antag-2 42
CC1CCCCC1NC(=S)Nc1ccc(SC(F)F)cc1 (stereo not drawn)	OX1R antag-1 40
Cc1ccc2ncc(S(=O)(=O)c3ccccc3)c(N3CCCCC3C)c2c1 (stereo not drawn)	CHO parental Ca 44
CCOC(=O)CNC(=O)C1(NC(=O)CNC(=O)OCc2ccccc2)CCCC1	none (no result: OX1R antag-1, OX1R antag-2, GPR7 antag, CHO parental Ca)
O=C(Nc1nccs1)c1ccc2nccnc2c1	OX1R antag-2 46.1
CC(C)=NNc1nc2c(c(=O)[nH]c(=O)n2C)n1CCCc1ccccc1	none
COc1ccccc1CC(=O)O/N=C(\N)Cc1cccc2ccccc12	TAAR1 ag 75
Cc1ccc2nc3c(cc(C(=O)NC4CCCC4)c(=N)n3CCCn3ccnc3)c(=O)n2c1	OX1R antag-2 84 (no result: TAAR1 ag, TAAR1 antag)
COc1ccc(S(=O)(=O)NN(C)c2nc(C(F)(F)F)nc3ccccc23)cc1	OX1R antag-2 72
Cc1ccc(C(Sc2ccccc2)C(Cn2cncn2)C(=O)c2ccccc2)cc1 (stereo not drawn)	none
CN(Cc1ccccc1)S(=O)(=O)c1ccc(NS(C)(=O)=O)cc1	none
O=S(=O)(NC1CCCCCCC1)c1ccc(F)cc1	none (no result: GPR7 antag)
Cc1ccc(N(CC(O)CN2CCOCC2)S(=O)(=O)c2ccc([N+](=O)[O-])cc2)cc1 (stereo not drawn)	OX1R antag-2 38
C[C@H]1COc2cc(N3CCCCC3)ccc2S(=O)(=O)N1	none (no result: OX1R antag-1, OX1R antag-2, GPR7 antag, CHO parental Ca)
COCCNC(=O)C(c1ccc(F)cc1)N(Cc1cccs1)C(=O)CCC(=O)Nc1ccccn1 (stereo not drawn)	OX1R antag-2 76
NC(=NC1CCCCC1)NS(=O)(=O)c1ccccc1	none
CC(C)OCCCNC1=C(Cl)C(=O)c2ccccc2C1=O	OX1R antag-2 69
CCOC(=O)N1CCN(C(=O)CSCC(=O)Nc2nc(-c3ccc(OC)cc3)cs2)CC1	none
CCOC(=O)C1CCCN(S(=O)(=O)c2cccc3nsnc23)C1 (stereo not drawn)	none
Cc1cc(S(=O)(=O)Nc2ccc(C(=O)NCC3(N(C)C)CCCCC3)cc2)ccc1F	none (no result: GPR7 antag)
CCCCOP(=O)(OCCCC)C1(C)CC(=O)CC(C)(C)C1 (stereo not drawn)	none (no result: OX1R antag-1, OX1R antag-2, GPR7 antag, CHO parental Ca)
COc1ccc(Cc2nnc(NC(=O)CSc3ccc(C)cc3)s2)cc1OC	TAAR1 ag 112, TAAR1 antag 87
CSc1nc(N)nc(SCC(=O)Nc2ccc(Cl)cc2)c1C#N	none
O=C(Nc1nccs1)c1ccc2ccccc2n1	OX1R antag-2 70.9
CCOC(=O)N[C@H](C(=O)N1CCC[C@H]1C(=O)NC1CCCC1)C1CCCCC1	none (no result: OX1R antag-1, OX1R antag-2, GPR7 antag, CHO parental Ca)
COC(=O)Cc1nnn2c1[C@H](C)[C@H](c1ccccc1Br)OC[C@H](C)C2	none (no result: OX1R antag-1, OX1R antag-2, GPR7 antag, CHO parental Ca)
